From ChEMBL document CHEMBL3739352, “Anticonvulsant activity, crystal structures, and preliminary safety evaluation of N-trans-cinnamoyl derivatives of selected (un)modified aminoalkanols” (Eur J Med Chem, 2016)
Calls of active or inactive are those of the source. The rule behind the calls is not given here.

Legend:
Mus musculus [1] = assay: Neurotoxicity in albino Carworth Farms No.1 mouse at 300 mg/kg, ip after 0.5 hrs by rotarod test; format: toxicity, organism-based; conditions: in vivo
Method in brief: (§1)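 Mice (albino Carworth Farms No.1) were dosed i.p. at 30, 100 or 300 mg/kg in 0.5% methylcellulose. They were tested 0.5 and 4 h later on a 1-inch knurled rod rotating at 6 rpm. Neurotoxicity was scored if a mouse could not stay on the rod for at least 1 min in each of three trials. Results are given as animals toxic/animals tested, with deaths noted.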

Mus musculus [2] = assay: Neurotoxicity in albino Carworth Farms No.1 mouse at 100 mg/kg, ip after 0.5 hrs by rotarod test; format: toxicity, organism-based; conditions: in vivo; method in brief: as §1
Mus musculus [3] = assay: Anticonvulsant activity in albino Carworth Farms No.1 mouse assessed as protection against subcutaneous dosed pentetrazol-induced seizures at 300 mg/kg, ip after 4 hrs; format: functional, organism-based
Method in brief: (§2)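 Mouse i.p. screen in Carworth Farms No.1 albino mice at 30, 100 or 300 mg/kg in 0.5% methylcellulose. Testing was at 0.5 and 4 h after injection, by maximal electroshock or by subcutaneous pentetrazol challenge. Scoring was number protected / number used.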

Mus musculus [4] = assay: Neurotoxicity in albino Carworth Farms No.1 mouse at 30 mg/kg, ip after 0.5 hrs by rotarod test; format: toxicity, organism-based; conditions: in vivo; method in brief: as §1
Mus musculus [5] = assay: Anticonvulsant activity in albino Carworth Farms No.1 mouse assessed as protection against subcutaneous dosed pentetrazol-induced seizures at 100 mg/kg, ip after 4 hrs; format: functional, organism-based; method in brief: as §2
Mus musculus [6] = assay: Anticonvulsant activity in albino Carworth Farms No.1 mouse assessed as protection against subcutaneous dosed pentetrazol-induced seizures at 100 mg/kg, ip after 0.5 hrs; format: functional, organism-based; method in brief: as §2
Mus musculus [7] = assay: Anticonvulsant activity in albino Carworth Farms No.1 mouse assessed as protection against subcutaneous dosed pentetrazol-induced seizures at 30 mg/kg, ip after 4 hrs; format: functional, organism-based; method in brief: as §2
Mus musculus [8] = assay: Anticonvulsant activity in albino Carworth Farms No.1 mouse assessed as protection against maximal electroshock-induced seizures at 300 mg/kg, ip after 4 hrs; format: functional, organism-based; method in brief: as §2
Mus musculus [9] = assay: Anticonvulsant activity in albino Carworth Farms No.1 mouse assessed as protection against maximal electroshock-induced seizures at 100 mg/kg, ip after 4 hrs; format: functional, organism-based; method in brief: as §2
Mus musculus [10] = assay: Anticonvulsant activity in albino Carworth Farms No.1 mouse assessed as protection against maximal electroshock-induced seizures at 100 mg/kg, ip after 0.5 hrs; format: functional, organism-based; method in brief: as §2
Mus musculus [11] = assay: Anticonvulsant activity in albino Carworth Farms No.1 mouse assessed as protection against maximal electroshock-induced seizures at 30 mg/kg, ip after 0.5 hrs; format: functional, organism-based; method in brief: as §2
Mus musculus [12] = assay: Anticonvulsant activity in albino Carworth Farms No.1 mouse assessed as protection against maximal electroshock-induced seizures at 30 mg/kg, ip after 4 hrs; format: functional, organism-based; method in brief: as §2
Salmonella typhimurium [13] = assay: Mutagenicity in Salmonella typhimurium TA98 assessed as number of revertants at 500 ug/plate by Ames test (reference value: 23 +/- 3); format: toxicity, organism-based; conditions: salmonella enterica subsp. enterica serovar typhimurium
Salmonella typhimurium [14] = assay: Mutagenicity in Salmonella typhimurium TA100 assessed as mutagenic index at 100 ug/plate by Ames test; format: toxicity, organism-based; conditions: salmonella enterica subsp. enterica serovar typhimurium
Method in brief: (§3)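 Ames preincubation test. Strain culture was grown 12 h at 37 °C in nutrient broth, then mixed with compound in DMSO (final 4, 20, 100, 500, 1000 per plate) and buffer in top agar with trace histidine. This was plated on glucose minimal agar for 48 h at 37 °C. Mutagenic index = revertants with compound / DMSO control revertants, from three independent repeats.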

Salmonella typhimurium [15] = assay: Mutagenicity in Salmonella typhimurium TA100 assessed as assessed as mutagenic index at 1000 ug/plate by Ames test; format: toxicity, organism-based; conditions: salmonella enterica subsp. enterica serovar typhimurium; method in brief: as §3
Salmonella typhimurium [16] = assay: Mutagenicity in Salmonella typhimurium TA1535 assessed as assessed as mutagenic index at 20 ug/plate by Ames test; format: toxicity, organism-based; conditions: salmonella enterica subsp. enterica serovar typhimurium; method in brief: as §3
Salmonella typhimurium [17] = assay: Mutagenicity in Salmonella typhimurium TA1535 assessed as mutagenic index at 1000 ug/plate by Ames test; format: toxicity, organism-based; conditions: salmonella enterica subsp. enterica serovar typhimurium
Salmonella typhimurium [18] = assay: Mutagenicity in Salmonella typhimurium TA98 assessed as mutagenic index at 100 ug/plate by Ames test; format: toxicity, organism-based; conditions: salmonella enterica subsp. enterica serovar typhimurium
Salmonella typhimurium [19] = assay: Mutagenicity in Salmonella typhimurium TA98 assessed as mutagenic index at 500 ug/plate by Ames test; format: toxicity, organism-based; conditions: salmonella enterica subsp. enterica serovar typhimurium
Salmonella typhimurium [20] = assay: Mutagenicity in Salmonella typhimurium TA98 assessed as mutagenic index at 1000 ug/plate by Ames test; format: toxicity, organism-based; conditions: salmonella enterica subsp. enterica serovar typhimurium
Mus musculus [21] = assay: Neurotoxicity in albino Carworth Farms No.1 mouse at 30 mg/kg, ip after 4 hrs by rotarod test; format: toxicity, organism-based; conditions: in vivo; method in brief: as §1
[22] = Lipophilicity of the compound using 85% methanol in water at 1 mg/ml by RT-TLC analysis; format: physicochemical; conditions: buffer
Method in brief: (§4)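 Reversed-phase TLC with a methanol–water mobile phase at the stated methanol content (v/v). Compounds were spotted from 1 mg/mL methanol solutions after 1 h chamber saturation and located under UV light. Rf was measured and RM = log(1/Rf − 1) calculated.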

[23] = Lipophilicity of the compound using 75% methanol in water at 1 mg/ml by RT-TLC analysis; format: physicochemical; conditions: buffer; method in brief: as §4
[24] = Lipophilicity of the compound at 1 mg/ml by RT-TLC analysis relative to 0% methanol; format: physicochemical; conditions: methanol/water
Method in brief: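 Reversed-phase TLC used methanol–water mobile phases of 95–65% methanol. Compounds were applied from 1 mg/mL methanol solutions after 1 h chamber saturation, with UV detection. RM = log(1/Rf − 1) was calculated at each methanol level and extrapolated linearly (RM = RM0 + bC) to 0% methanol to give RM0.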

Salmonella typhimurium [25] = assay: Mutagenicity in Salmonella typhimurium TA98 assessed as number of revertants at 100 ug/plate by Ames test (reference value: 23 +/- 3); format: toxicity, organism-based; conditions: salmonella enterica subsp. enterica serovar typhimurium
Salmonella typhimurium [26] = assay: Mutagenicity in Salmonella typhimurium TA98 assessed as number of revertants at 20 ug/plate by Ames test (reference value: 23 +/- 3); format: toxicity, organism-based; conditions: salmonella enterica subsp. enterica serovar typhimurium
Salmonella typhimurium [27] = assay: Mutagenicity in Salmonella typhimurium TA98 assessed as number of revertants at 4 ug/plate by Ames test (reference value: 23 +/- 3); format: toxicity, organism-based; conditions: salmonella enterica subsp. enterica serovar typhimurium
Salmonella typhimurium [28] = assay: Mutagenicity in Salmonella typhimurium TA1535 assessed as number of revertants at 1000 ug/plate by Ames test (reference value: 10 +/- 3); format: toxicity, organism-based; conditions: salmonella enterica subsp. enterica serovar typhimurium
Salmonella typhimurium [29] = assay: Mutagenicity in Salmonella typhimurium TA1535 assessed as number of revertants at 500 ug/plate by Ames test (reference value: 10 +/- 3); format: toxicity, organism-based; conditions: salmonella enterica subsp. enterica serovar typhimurium
Salmonella typhimurium [30] = assay: Mutagenicity in Salmonella typhimurium TA1535 assessed as number of revertants at 100 ug/plate by Ames test (reference value: 10 +/- 3); format: toxicity, organism-based; conditions: salmonella enterica subsp. enterica serovar typhimurium
Salmonella typhimurium [31] = assay: Mutagenicity in Salmonella typhimurium TA1535 assessed as number of revertants at 20 ug/plate by Ames test (reference value: 10 +/- 3); format: toxicity, organism-based; conditions: salmonella enterica subsp. enterica serovar typhimurium
Salmonella typhimurium [32] = assay: Mutagenicity in Salmonella typhimurium TA100 assessed as number of revertants at 100 ug/plate by Ames test (reference value: 77 +/-4); format: toxicity, organism-based; conditions: salmonella enterica subsp. enterica serovar typhimurium
Method in brief: (§5)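 Salmonella TA100 preincubation Ames assay: overnight-type 12 h broth culture at 37 °C, compound in DMSO at final 4–1000 per plate, top agar with trace histidine, glucose minimal agar, 48 h at 37 °C. Revertant colonies per plate were counted, with a DMSO negative control and a sodium azide positive control. Three independent repetitions were run.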

Salmonella typhimurium [33] = assay: Mutagenicity in Salmonella typhimurium TA100 assessed as number of revertants at 4 ug/plate by Ames test (reference value: 77 +/-4); format: toxicity, organism-based; conditions: salmonella enterica subsp. enterica serovar typhimurium; method in brief: as §5

In the case of CCC(O)CNC(=O)/C=C/c1ccccc1 (racemic), the Activity (Mus musculus [1]) is reported as “Non-toxic”, the Activity (Mus musculus [2]) is reported as “Non-toxic” and the Activity (Mus musculus [3]) is reported as “inactive”. For the same compound, the Activity (Mus musculus [4]) was “Non-toxic”, the Activity (Mus musculus [5]) was “inactive” and the Activity (Mus musculus [6]) was “inactive”. For the same compound, the Activity (Mus musculus [7]) was “inactive”, the Activity (Mus musculus [8]) was “inactive” and the Activity (Mus musculus [9]) was “inactive”. The Activity (Mus musculus [10]) was “inactive”, the Activity (Mus musculus [11]) was “inactive” and the Activity (Mus musculus [12]) was “inactive”. The Activity (Salmonella typhimurium [13]) was 17, the Activity_index (Salmonella typhimurium [14]) was 0.8 and the Activity_index (Salmonella typhimurium [15]) was 0.9. For the same compound, the Activity_index (Salmonella typhimurium [16]) was 1.4, the Activity_index (Salmonella typhimurium [17]) was 0.6 and the Activity_index (Salmonella typhimurium [18]) was 0.9. The Activity_index (Salmonella typhimurium [19]) was 0.7, the Activity_index (Salmonella typhimurium [20]) was 1.1 and the Activity (Mus musculus [21]) was “Non-toxic”. The Rm [22] was -0.25, the Rm [23] was -0.18 and the Rm [24] was 1.937. The Activity (Salmonella typhimurium [25]) was 21, the Activity (Salmonella typhimurium [26]) was 20 and the Activity (Salmonella typhimurium [27]) was 19. It also gave an Activity (Salmonella typhimurium [28]) of 6, an Activity (Salmonella typhimurium [29]) of 7 and an Activity (Salmonella typhimurium [30]) of 5. The Activity (Salmonella typhimurium [31]) was 14, the Activity (Salmonella typhimurium [32]) was 62 and the Activity (Salmonella typhimurium [33]) was 60.
With CCC(CO)NC(=O)/C=C/c1ccccc1 (racemic) the Activity (Mus musculus [1]) was “Non-toxic”, the Activity (Mus musculus [2]) was “Non-toxic” and the Activity (Mus musculus [3]) was “inactive”. For the same compound, the Activity (Mus musculus [4]) was “Non-toxic”, the Activity (Mus musculus [5]) was “inactive” and the Activity (Mus musculus [6]) was “inactive”. The Activity (Mus musculus [7]) was “inactive”, the Activity (Mus musculus [8]) was “inactive” and the Activity (Mus musculus [9]) was “inactive”. For the same compound, the Activity (Mus musculus [10]) was “inactive”, the Activity (Mus musculus [11]) was “inactive” and the Activity (Mus musculus [12]) was “inactive”. It also gave an Activity (Salmonella typhimurium [13]) of 21, an Activity_index (Salmonella typhimurium [14]) of 0.8 and an Activity_index (Salmonella typhimurium [15]) of 0.8. The Activity_index (Salmonella typhimurium [16]) was 0.5, the Activity_index (Salmonella typhimurium [17]) was 1.3 and the Activity_index (Salmonella typhimurium [18]) was 1. For the same compound, the Activity_index (Salmonella typhimurium [19]) was 0.9, the Activity_index (Salmonella typhimurium [20]) was 0.8 and the Activity (Mus musculus [21]) was “Non-toxic”. It also gave a Rm [22] of -0.29, a Rm [23] of -0.19 and a Rm [24] of 2.093. For the same compound, the Activity (Salmonella typhimurium [25]) was 22, the Activity (Salmonella typhimurium [26]) was 24 and the Activity (Salmonella typhimurium [27]) was 21. The Activity (Salmonella typhimurium [28]) was 13, the Activity (Salmonella typhimurium [29]) was 13 and the Activity (Salmonella typhimurium [30]) was 14. It also gave an Activity (Salmonella typhimurium [31]) of 5, an Activity (Salmonella typhimurium [32]) of 64 and an Activity (Salmonella typhimurium [33]) of 68.
